Type in all cases: functional, cell-based
Assay [1] can be described thus: Cytotoxicity against human ES2 cells assessed as cell viability after 48 hrs by MTT assay. The conditions noted are these: ES-2, 48 h. The method, boiled down: (§1)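 HT-29 colon and ES-2 ovarian cells were grown in McCoy's 5A with 10% FCS and 1% Pen-Strep, and MT-3 breast cells in RPMI. Cells were seeded at 1 × 10⁴ per well 24 h before dosing. Free drug was given in DMSO/water (final DMSO max 0.5%). Liposomes were diluted in PBS, with lipid content set by phosphorus analysis. Exposure lasted 24 h, then cells were washed and kept 48 h in complete medium.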

The nature of assay [2]: Cytotoxicity against human MT3 cells assessed as cell viability after 48 hrs by MTT assay in presence of Agkistrodon piscivorus secreted PLA2. The conditions noted are these: MT-3, 48 h. The method, boiled down:
(§2)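 These lines follow the same protocol: HT-29 and ES-2 cells in McCoy's 5A with 10% FCS and 1% Pen-Strep, MT-3 cells in RPMI, seeded at 1 × 10⁴ per well 24 h ahead. Liposomal prodrugs in PBS were given with Agkistrodon piscivorus piscivorus venom sPLA₂ at 5 nM final. Exposure lasted 24 h, then cells were washed and given 48 h recovery in complete medium.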
In general terms: Tetrazolium dyes change colour on reduction, which living cells bring about.

For assay [3], the system named is HT-29. In words: Cytotoxicity against human HT-29 cells assessed as cell viability after 48 hrs by MTT assay in presence of Agkistrodon piscivorus secreted PLA2. As to conditions: HT-29, 48 h. The method, boiled down:
as §2

The nature of assay [4]: Cytotoxicity against human ES2 cells assessed as cell viability after 48 hrs by MTT assay in presence of Agkistrodon piscivorus secreted PLA2. As to conditions: ES-2, 48 h. In a few lines: as §2
Assay [5] can be described thus: Cytotoxicity against human MT3 cells assessed as cell viability after 48 hrs by MTT assay. As to conditions: MT-3, 48 h. In a few lines:
as §1

Assay [6] has as its system HT-29. In words: Cytotoxicity against human HT-29 cells assessed as cell viability after 48 hrs by MTT assay. The conditions noted are these: HT-29, 48 h. The method, boiled down: as §1

One may read the IC50 as the concentration that gives 50% inhibition.

On to `CCCCCCCCCCCCCCCCCCOC[C@H](COP(=O)(O)OC[C@@H](O)CO)OC(=O)CCCc1ccc(N(CCCl)CCCl)cc1`, for which the IC50 in assay [1] was 97 µM; in assay [2], 36 µM; in the assay on HT-29 [3], 10 µM; in assay [4], 8 µM; in assay [5], over 200 µM; with HT-29 [6], over 200 µM.
For `CCCCCCCCCCCCCCCCCCOC[C@H](COP(=O)([O-])OCC[N+](C)(C)C)OC(=O)CCCc1ccc(N(CCCl)CCCl)cc1`, the IC50 in assay [2] is 36 µM; in the assay with HT-29 [3], 32 µM; in assay [5], over 200 µM; with HT-29 [6] it was over 200 µM.
Regarding `CCCCCCCCCCCCCCCCCCOC[C@@H](O)COP(=O)([O-])OCC[N+](C)(C)C`, the figures for the IC50 (in assay [1]; in assay [5]; in the assay with HT-29 [6]) were 30 µM, 35 µM and 18 µM, respectively.
The matching figures for `O=C(O)CCCc1ccc(N(CCCl)CCCl)cc1` [CHLORAMBUCIL]: 34 µM, 95 µM and 70 µM.
